Measured values: ChEMBL document CHEMBL2321664, “L-Aminoacyl-triazine derivatives are isoform-selective PI3Kβ inhibitors that target non-conserved Asp862 of PI3Kβ” (ACS Med Chem Lett, 2013)

Experiments:
[1] = target: T1, Phosphatidylinositol 4,5-bisphosphate 3-kinase catalytic subunit delta isoform (Homo sapiens, UniProt O00329); assay: Inhibition of PI3K-delta (unknown origin) assessed as decrease in ATP consumption using phosphatidylinositol bisphosphate and 10 uM ATP as substrate measured after 60 mins by luminescence assay
T1 sequence (O00329 whole entry): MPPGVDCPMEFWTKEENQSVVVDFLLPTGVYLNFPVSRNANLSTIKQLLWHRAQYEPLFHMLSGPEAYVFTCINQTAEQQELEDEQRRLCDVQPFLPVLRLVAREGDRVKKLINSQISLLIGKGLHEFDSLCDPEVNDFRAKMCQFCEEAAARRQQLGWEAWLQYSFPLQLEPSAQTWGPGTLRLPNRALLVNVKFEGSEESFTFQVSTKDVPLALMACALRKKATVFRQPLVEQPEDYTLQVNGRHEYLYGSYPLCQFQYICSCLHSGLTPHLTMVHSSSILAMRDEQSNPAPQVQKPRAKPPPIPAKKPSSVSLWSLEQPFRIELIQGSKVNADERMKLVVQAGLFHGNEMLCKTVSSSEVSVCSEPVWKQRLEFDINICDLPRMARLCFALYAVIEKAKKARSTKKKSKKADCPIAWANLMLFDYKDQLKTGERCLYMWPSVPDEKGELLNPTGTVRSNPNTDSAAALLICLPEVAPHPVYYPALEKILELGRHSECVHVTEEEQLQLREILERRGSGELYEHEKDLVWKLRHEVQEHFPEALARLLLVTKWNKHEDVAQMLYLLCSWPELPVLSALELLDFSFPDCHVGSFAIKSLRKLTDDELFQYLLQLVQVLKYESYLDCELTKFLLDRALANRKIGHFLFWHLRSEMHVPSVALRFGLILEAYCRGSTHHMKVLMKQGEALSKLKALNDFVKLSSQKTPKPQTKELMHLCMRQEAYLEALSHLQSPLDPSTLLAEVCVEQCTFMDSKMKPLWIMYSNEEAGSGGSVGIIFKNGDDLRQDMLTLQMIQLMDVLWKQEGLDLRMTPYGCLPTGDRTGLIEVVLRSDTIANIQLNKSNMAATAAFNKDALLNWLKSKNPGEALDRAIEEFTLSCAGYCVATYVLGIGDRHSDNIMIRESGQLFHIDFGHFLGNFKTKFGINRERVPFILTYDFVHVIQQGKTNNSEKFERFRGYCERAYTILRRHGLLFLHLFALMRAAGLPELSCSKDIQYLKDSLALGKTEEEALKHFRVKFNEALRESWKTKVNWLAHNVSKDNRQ

[2] = target: Phosphatidylinositol 4,5-bisphosphate 3-kinase catalytic subunit gamma isoform (Homo sapiens, UniProt P48736); assay: Inhibition of PI3K-gamma (unknown origin) assessed as decrease in ATP consumption using phosphatidylinositol bisphosphate and 10 uM ATP as substrate measured after 60 mins by luminescence assay
Chain of Phosphatidylinositol 4,5-bisphosphate 3-kinase catalytic subunit gamma isoform (P48736 whole entry, canonical isoform): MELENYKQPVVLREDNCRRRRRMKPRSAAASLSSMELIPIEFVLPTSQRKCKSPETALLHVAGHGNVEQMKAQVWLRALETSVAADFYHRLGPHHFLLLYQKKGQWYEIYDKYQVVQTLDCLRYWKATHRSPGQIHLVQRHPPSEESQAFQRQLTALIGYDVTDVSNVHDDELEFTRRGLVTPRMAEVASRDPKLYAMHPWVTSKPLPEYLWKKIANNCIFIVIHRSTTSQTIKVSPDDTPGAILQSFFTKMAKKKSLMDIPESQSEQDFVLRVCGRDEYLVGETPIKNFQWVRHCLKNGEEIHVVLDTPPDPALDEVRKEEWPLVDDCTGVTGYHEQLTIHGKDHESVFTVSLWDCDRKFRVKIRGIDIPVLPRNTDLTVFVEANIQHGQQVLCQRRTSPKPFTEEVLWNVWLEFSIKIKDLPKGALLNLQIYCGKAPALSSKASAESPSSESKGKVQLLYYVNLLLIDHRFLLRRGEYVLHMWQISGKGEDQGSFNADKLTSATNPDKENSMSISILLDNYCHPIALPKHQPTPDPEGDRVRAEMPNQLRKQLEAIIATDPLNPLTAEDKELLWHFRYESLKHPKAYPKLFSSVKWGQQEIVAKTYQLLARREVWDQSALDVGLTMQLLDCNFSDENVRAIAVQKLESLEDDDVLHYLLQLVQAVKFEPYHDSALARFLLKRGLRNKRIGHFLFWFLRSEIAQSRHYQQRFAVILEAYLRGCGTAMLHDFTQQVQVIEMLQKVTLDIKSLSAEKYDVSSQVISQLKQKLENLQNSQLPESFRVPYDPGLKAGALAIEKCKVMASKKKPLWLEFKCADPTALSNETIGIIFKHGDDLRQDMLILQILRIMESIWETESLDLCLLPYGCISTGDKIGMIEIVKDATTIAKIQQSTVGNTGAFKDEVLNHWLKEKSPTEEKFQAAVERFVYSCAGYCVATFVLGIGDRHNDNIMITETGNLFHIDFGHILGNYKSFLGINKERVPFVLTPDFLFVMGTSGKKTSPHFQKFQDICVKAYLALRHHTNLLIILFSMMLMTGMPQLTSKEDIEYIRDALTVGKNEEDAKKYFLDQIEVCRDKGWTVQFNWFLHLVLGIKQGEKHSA

[3] = target: T2, Phosphatidylinositol 4,5-bisphosphate 3-kinase catalytic subunit beta isoform (Homo sapiens, UniProt P42338); assay: Inhibition of PI3K-beta (unknown origin) assessed as decrease in ATP consumption using phosphatidylinositol bisphosphate and 10 uM ATP as substrate measured after 60 mins by luminescence assay
T2 sequence (P42338 whole entry, canonical isoform): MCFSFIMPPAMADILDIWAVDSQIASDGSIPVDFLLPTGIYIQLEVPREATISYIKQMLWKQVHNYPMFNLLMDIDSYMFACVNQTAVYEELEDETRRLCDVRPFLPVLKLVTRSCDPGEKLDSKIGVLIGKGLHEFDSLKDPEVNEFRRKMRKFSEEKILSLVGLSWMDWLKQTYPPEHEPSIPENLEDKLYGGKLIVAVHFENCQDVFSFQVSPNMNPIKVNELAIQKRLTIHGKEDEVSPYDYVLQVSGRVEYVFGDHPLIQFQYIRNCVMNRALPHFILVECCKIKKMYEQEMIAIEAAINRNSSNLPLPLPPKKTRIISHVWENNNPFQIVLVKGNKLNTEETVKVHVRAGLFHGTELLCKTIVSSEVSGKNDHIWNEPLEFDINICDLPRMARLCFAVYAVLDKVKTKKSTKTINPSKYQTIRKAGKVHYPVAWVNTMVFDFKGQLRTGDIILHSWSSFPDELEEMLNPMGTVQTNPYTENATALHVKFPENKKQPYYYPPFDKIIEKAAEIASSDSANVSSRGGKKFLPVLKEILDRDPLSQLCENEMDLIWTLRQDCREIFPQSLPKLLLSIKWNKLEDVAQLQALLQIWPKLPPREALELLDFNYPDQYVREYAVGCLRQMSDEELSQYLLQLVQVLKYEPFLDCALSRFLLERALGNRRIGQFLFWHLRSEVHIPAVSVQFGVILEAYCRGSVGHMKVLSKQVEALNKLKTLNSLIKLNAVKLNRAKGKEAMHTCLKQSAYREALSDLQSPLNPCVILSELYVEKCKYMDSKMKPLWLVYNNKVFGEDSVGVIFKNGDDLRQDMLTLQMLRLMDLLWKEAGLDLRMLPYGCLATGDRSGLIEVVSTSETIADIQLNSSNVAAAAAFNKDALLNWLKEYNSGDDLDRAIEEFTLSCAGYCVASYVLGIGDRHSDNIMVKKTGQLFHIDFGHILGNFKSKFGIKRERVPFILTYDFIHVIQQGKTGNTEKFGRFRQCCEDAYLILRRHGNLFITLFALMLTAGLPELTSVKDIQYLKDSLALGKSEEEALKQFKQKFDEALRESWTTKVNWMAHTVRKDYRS

[4] = target: Phosphatidylinositol 4,5-bisphosphate 3-kinase catalytic subunit alpha isoform (Homo sapiens, UniProt P42336); assay: Inhibition of PI3K-alpha (unknown origin) assessed as decrease in ATP consumption using phosphatidylinositol bisphosphate and 10 uM ATP as substrate measured after 60 mins by luminescence assay
Chain of Phosphatidylinositol 4,5-bisphosphate 3-kinase catalytic subunit alpha isoform (P42336 whole entry, canonical isoform): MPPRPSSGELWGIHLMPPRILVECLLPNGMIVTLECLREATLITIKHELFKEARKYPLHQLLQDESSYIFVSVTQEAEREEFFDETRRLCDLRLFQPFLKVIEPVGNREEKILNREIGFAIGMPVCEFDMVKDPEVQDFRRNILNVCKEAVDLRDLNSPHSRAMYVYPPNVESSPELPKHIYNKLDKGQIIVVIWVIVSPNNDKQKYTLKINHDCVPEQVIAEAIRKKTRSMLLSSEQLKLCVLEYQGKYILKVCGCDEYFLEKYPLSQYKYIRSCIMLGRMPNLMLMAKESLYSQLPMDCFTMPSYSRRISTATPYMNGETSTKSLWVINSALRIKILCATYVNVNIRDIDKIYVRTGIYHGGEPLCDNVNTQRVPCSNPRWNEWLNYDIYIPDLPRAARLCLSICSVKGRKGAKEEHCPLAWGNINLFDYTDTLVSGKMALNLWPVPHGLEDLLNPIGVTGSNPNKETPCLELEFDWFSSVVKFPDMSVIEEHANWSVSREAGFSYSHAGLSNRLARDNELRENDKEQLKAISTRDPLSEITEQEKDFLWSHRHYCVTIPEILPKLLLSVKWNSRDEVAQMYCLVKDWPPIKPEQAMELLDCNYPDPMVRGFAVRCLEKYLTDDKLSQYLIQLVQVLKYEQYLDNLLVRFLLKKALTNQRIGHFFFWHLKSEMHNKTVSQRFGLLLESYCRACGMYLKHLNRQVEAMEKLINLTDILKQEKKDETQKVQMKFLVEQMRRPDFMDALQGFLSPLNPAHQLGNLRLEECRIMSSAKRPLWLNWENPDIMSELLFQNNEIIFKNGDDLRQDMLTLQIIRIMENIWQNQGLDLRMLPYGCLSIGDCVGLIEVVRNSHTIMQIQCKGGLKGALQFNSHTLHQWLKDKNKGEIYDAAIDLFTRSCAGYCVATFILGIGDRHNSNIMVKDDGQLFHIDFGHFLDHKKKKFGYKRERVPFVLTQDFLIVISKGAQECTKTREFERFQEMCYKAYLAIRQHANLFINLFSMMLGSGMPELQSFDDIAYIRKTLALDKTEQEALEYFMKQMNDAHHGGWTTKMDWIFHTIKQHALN

[5] = target: Phosphatidylinositol 4,5-bisphosphate 3-kinase catalytic subunit beta isoform (Homo sapiens, UniProt P42338, D862Q); assay: Inhibition of recombinant PI3K-beta D862Q mutant (unknown origin) expressed in baculovirus infected Sf21 cells assessed as decrease in ATP consumption using phosphatidylinositol bisphosphate and 100 uM ATP as substrate measured after 60 mins by luminescence assay
Chain of Phosphatidylinositol 4,5-bisphosphate 3-kinase catalytic subunit beta isoform (Homo sapiens, UniProt P42338, D862Q) (P42338 whole entry D862Q, canonical isoform): as the sequence (P42338 whole entry, canonical isoform) above, with D862Q counted along it
In short: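 Kinase-Glo luminescent read-out of kinase activity with 100 μM ATP. Run alongside the wild-type PI3Kβ enzyme and the wild-type and reciprocal-mutant PI3Kα enzymes. IC50 values are means of at least two duplicate experiments.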

[6] = target: RAC-alpha serine/threonine-protein kinase (Homo sapiens, UniProt P31749); assay: Inhibition of IGF-1 induced Akt phosphorylation in PTEN-deficient human MDA-MB-468 cells pretreated for 2 hrs before IGF1 induction measured after 15 mins by Western blot analysis; format: cell-based
Chain of RAC-alpha serine/threonine-protein kinase (P31749 whole entry, canonical isoform): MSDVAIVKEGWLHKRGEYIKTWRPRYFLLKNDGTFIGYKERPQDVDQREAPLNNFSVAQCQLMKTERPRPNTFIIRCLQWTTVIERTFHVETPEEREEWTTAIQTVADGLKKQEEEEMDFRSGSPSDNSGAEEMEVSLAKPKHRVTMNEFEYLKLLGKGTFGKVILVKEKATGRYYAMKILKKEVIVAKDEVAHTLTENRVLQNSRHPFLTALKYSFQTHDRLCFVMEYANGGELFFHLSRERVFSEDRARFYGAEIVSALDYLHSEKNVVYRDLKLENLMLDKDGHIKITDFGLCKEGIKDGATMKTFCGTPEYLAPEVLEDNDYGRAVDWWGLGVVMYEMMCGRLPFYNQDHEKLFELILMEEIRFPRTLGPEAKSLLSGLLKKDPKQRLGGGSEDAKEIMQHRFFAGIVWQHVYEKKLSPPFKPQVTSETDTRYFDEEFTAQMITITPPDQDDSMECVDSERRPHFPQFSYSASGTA

[7] = target: T2, Phosphatidylinositol 4,5-bisphosphate 3-kinase catalytic subunit beta isoform; assay: Inhibition of wild type PI3K-beta (unknown origin) assessed as decrease in ATP consumption using phosphatidylinositol bisphosphate and 100 uM ATP as substrate measured after 60 mins by luminescence assay
In short: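 Kinase-Glo read-out with 100 μM ATP, run alongside the D862Q mutant and the wild-type and reciprocal-mutant PI3Kα forms. IC50 is the mean of at least two duplicate experiments.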

With `CN[C@@H](C)C(=O)N1CCN(c2nc(N3CCOCC3)nc(-n3c(C(F)F)nc4ccccc43)n2)CC1` the IC50 [1] was 290 nM, the IC50 [2] was 8000 nM and the IC50 [3] was 260 nM. For the same compound, the IC50 [4] was 1500 nM.
`O=C([C@@H]1CCCN1)N1CCN(c2nc(N3CCOCC3)nc(-n3c(C(F)F)nc4ccccc43)n2)CC1` was tested, and the IC50 [1] was 390 nM, the IC50 [2] was greater than 10000 nM and the IC50 [3] was 26 nM. It also gave an IC50 [4] of 2200 nM.
`N[C@H](Cc1ccccc1)C(=O)N1CCN(c2nc(N3CCOCC3)nc(-n3c(C(F)F)nc4ccccc43)n2)CC1` showed an IC50 [1] of 3600 nM, an IC50 [2] greater than 10000 nM and an IC50 [3] greater than 10000 nM.
`C[C@@H](N)C(=O)N1CCN(c2nc(N3CCOCC3)nc(-n3c(C(F)F)nc4ccccc43)n2)CC1` showed an IC50 [1] of 70 nM, an IC50 [2] of 2000 nM and an IC50 [3] of 1000 nM.
With `CN(C)CC(=O)N1CCN(c2nc(N3CCOCC3)nc(-n3c(C(F)F)nc4ccccc43)n2)CC1` the IC50 [1] was 330 nM, the IC50 [2] was greater than 10000 nM and the IC50 [3] was 2400 nM. It also gave an IC50 [4] of 1600 nM.
In the case of `N[C@@H](Cc1ccccc1)C(=O)N1CCN(c2nc(N3CCOCC3)nc(-n3c(C(F)F)nc4ccccc43)n2)CC1`, the IC50 [5] is reported as 6000 nM, the IC50 [6] is reported as less than 10 nM and the inhibition [6] is reported as “Dose-dependent effect”. For the same compound, the IC50 [7] was 74 nM, the IC50 [1] was 2200 nM and the IC50 [3] was 63 nM.
`N[C@@H](Cc1ccc(O)cc1)C(=O)N1CCN(c2nc(N3CCOCC3)nc(-n3c(C(F)F)nc4ccccc43)n2)CC1` gave an IC50 [1] of 1200 nM, an IC50 [2] greater than 10000 nM and an IC50 [3] of 220 nM. It also gave an IC50 [4] of 3300 nM.
With `NCCCC[C@H](N)C(=O)N1CCN(c2nc(N3CCOCC3)nc(-n3c(C(F)F)nc4ccccc43)n2)CC1` the IC50 [1] was 670 nM, the IC50 [2] was greater than 10000 nM and the IC50 [3] was 50 nM. For the same compound, the IC50 [4] was 2300 nM.
`C[C@H](N)C(=O)N1CCN(c2nc(N3CCOCC3)nc(-n3c(C(F)F)nc4ccccc43)n2)CC1` showed an IC50 [5] of 890 nM, an IC50 [7] of 62 nM and an IC50 [1] of 490 nM. It also gave an IC50 [3] of 31 nM.
`NCCC(=O)N1CCN(c2nc(N3CCOCC3)nc(-n3c(C(F)F)nc4ccccc43)n2)CC1` was tested, and the IC50 [1] was 58 nM, the IC50 [2] was 3900 nM and the IC50 [3] was 98 nM. It also gave an IC50 [4] of 720 nM.
`NCC(=O)N1CCN(c2nc(N3CCOCC3)nc(-n3c(C(F)F)nc4ccccc43)n2)CC1` gave an IC50 [1] of 110 nM, an IC50 [2] of 9900 nM and an IC50 [3] of 35 nM. The IC50 [4] was 1500 nM.
For `CC(=O)NCC(=O)N1CCN(c2nc(N3CCOCC3)nc(-n3c(C(F)F)nc4ccccc43)n2)CC1`, the IC50 [1] was 26 nM, the IC50 [2] was 380 nM and the IC50 [3] was 54 nM. It also gave an IC50 [4] of 42 nM.
Work on `CC[C@H](C)[C@H](N)C(=O)N1CCN(c2nc(N3CCOCC3)nc(-n3c(C(F)F)nc4ccccc43)n2)CC1` yielded an IC50 [5] of 1400 nM, an IC50 [7] of 140 nM and an IC50 [1] of 1000 nM. The IC50 [2] was greater than 10000 nM and the IC50 [3] was 67 nM.
